Measurements published in ChEMBL document CHEMBL1145787, “Synthesis and structure-activity relationship of N-substituted 4-arylsulfonylpiperidine-4-hydroxamic acids as novel, orally active matrix metalloproteinase inhibitors for the treatment of osteoarthritis” (J Med Chem, 2003).

Assays:
[1] = In vivo inhibitory activity against Matrix metalloprotease enzyme by dialysis implant assay, value is relative to activity of CGS-27023 (54+/-2) at 25 mg/kg. po; assay type: functional
[2] = molecular target: Matrix metalloproteinase-9 (Homo sapiens, UniProt P14780); test: In vitro inhibitory activity against matrix metalloprotease-9.
Chain of Matrix metalloproteinase-9 (P14780 whole entry): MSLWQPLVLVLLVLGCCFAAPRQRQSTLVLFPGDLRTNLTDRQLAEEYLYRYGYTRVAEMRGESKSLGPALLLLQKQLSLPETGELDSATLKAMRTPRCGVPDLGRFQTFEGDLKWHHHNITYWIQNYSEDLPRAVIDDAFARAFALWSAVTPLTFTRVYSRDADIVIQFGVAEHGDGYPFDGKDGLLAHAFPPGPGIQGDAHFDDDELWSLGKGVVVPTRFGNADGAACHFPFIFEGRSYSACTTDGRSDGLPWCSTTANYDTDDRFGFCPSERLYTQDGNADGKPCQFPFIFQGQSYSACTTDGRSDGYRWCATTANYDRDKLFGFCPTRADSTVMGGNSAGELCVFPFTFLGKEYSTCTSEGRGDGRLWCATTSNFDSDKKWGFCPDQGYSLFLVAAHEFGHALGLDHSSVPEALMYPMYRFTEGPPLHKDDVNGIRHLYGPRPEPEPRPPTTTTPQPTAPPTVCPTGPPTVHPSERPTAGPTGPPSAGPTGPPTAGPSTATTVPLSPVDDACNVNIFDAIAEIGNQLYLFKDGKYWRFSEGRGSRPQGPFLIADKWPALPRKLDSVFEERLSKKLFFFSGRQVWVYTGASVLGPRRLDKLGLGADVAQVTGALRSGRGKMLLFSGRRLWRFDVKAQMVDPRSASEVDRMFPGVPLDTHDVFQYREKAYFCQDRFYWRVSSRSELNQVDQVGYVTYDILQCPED

Collagenase 3 = Collagenase 3 (Homo sapiens, UniProt P45452)
[3] = In vivo inhibitory activity against Matrix metalloprotease enzyme by dialysis implant assay, value is relative to activity of CGS-27023 (68+/5-) at 25 mg/kg. po; assay type: functional
[4] = molecular target: T1, Disintegrin and metalloproteinase domain-containing protein 17 (Homo sapiens, UniProt P78536); test: Inhibition of Tumor necrosis factor alpha converting enzyme (TACE) at 10 uM
T1 sequence (P78536 whole entry, the tested form may be a part): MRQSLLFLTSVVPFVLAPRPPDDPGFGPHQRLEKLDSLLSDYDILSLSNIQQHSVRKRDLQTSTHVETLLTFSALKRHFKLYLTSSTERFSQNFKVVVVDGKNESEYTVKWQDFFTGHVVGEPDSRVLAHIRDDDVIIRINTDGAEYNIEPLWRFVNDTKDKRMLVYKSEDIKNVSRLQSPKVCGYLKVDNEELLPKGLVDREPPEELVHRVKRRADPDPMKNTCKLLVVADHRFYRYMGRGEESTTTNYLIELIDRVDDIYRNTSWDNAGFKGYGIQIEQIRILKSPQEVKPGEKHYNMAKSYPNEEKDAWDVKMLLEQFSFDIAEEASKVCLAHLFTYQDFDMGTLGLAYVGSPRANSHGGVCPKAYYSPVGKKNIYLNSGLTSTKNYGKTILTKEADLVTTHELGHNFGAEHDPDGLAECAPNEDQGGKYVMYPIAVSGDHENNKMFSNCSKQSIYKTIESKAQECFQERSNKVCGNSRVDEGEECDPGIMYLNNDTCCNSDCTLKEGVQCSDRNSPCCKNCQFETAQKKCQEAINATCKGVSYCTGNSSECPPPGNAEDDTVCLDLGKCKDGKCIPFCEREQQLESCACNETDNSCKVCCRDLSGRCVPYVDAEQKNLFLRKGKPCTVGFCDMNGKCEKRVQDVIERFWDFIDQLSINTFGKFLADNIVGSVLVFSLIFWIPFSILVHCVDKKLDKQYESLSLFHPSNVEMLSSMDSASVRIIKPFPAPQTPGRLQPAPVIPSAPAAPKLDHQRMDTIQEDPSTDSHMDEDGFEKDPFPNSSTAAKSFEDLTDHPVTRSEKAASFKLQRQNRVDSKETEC
Method in brief: (§1)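 Dose–response curves were not generated when inhibition was below 60% at 10 μM.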

[5] = In vivo inhibitory activity against Matrix metalloprotease enzyme by dialysis implant assay, value is relative to activity of CGS-27023 (51+/-3) at 25 mg/kg. po; assay type: functional
[6] = In vivo inhibition of Matrix metalloprotease enzyme by Sponge-wrapped cartilage assay, value are relative to activity of CGS-27023 (33+/-2) at 25 mg/kg. po. bid; assay type: functional
[7] = In vivo inhibitory activity against Matrix metalloprotease enzyme by dialysis implant assay, value is relative to activity of CGS-27023 (62+/-5) at 25 mg/kg. po; assay type: functional
[8] = In vivo inhibitory activity against Matrix metalloprotease enzyme by dialysis implant assay, value is relative to activity of CGS-27023 (61+/-3) at 25 mg/kg. po; assay type: functional
[9] = In vivo inhibition of Matrix metalloprotease enzyme by Sponge-wrapped cartilage assay, value is relative to activity of RS-130830 (23+/-3) at 10 mg/kg. po. bid; assay type: functional
[10] = In vivo inhibitory activity against Matrix metalloprotease enzyme by dialysis implant assay, value are relative to activity of CGS-27023 (67+/-3) at 25 mg/kg. po; assay type: functional
[11] = In vivo inhibitory activity against Matrix metalloprotease enzyme by dialysis implant assay, value is relative to activity of CGS-27023 (76+/-3) at 25 mg/kg. po; assay type: functional
[12] = molecular target: T2, Interstitial collagenase (Homo sapiens) (UniProt P03956); test: Inhibition of Matrix metalloprotease-1 at 10 uM; method in brief: as §1
T2 sequence (whole entry): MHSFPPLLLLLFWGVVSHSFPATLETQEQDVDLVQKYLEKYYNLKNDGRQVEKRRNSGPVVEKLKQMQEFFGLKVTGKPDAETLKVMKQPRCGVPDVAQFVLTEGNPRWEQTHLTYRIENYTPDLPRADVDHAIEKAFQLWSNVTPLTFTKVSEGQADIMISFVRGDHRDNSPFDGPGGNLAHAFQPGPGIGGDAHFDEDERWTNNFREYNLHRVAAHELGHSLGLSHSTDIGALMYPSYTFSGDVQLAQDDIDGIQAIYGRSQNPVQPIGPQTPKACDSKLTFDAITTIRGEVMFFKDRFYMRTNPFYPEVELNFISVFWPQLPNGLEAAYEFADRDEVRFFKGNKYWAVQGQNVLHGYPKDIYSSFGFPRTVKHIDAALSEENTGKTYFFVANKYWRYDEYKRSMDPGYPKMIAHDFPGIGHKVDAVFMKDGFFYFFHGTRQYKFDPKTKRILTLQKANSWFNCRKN

[13] = In vivo inhibitory activity against Matrix metalloprotease enzyme by dialysis implant assay, value are relative to activity of CGS-27023 (64+/-3) at 25 mg/kg. po; assay type: functional
Interstitial collagenase = molecular target: T3, Interstitial collagenase (Homo sapiens, UniProt P03956); test: In vitro inhibitory activity against matrix metalloprotease-1
T3 sequence (P03956 whole entry): T2 sequence (whole entry)

[14] = molecular target: T1, Disintegrin and metalloproteinase domain-containing protein 17; test: In vitro inhibitory activity against tumor necrosis factor alpha converting enzyme (TACE).
Oryctolagus cuniculus = test: Effect of compound on cartilage in surgically induced osteoarthritis (OA) model in rabbit at 25 mg/kg; assay type: functional
Method in brief: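 Rabbits had anterior cruciate ligament transection plus meniscectomy in one knee, with sham surgery on the contralateral knee. From day 10 after surgery, groups of 12 were dosed once daily by oral gavage with vehicle, test compound or the RS-130830 reference for 4 weeks. Knee joints were then collected and scored for gross pathological changes by blinded investigators.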

Rattus norvegicus = test: In vivo inhibition of by Matrix metalloprotease enzyme Sponge-wrapped cartilage assay at 5 mg/kg. po. bid; assay type: functional
[15] = In vivo inhibitory activity against Matrix metalloprotease enzyme by dialysis implant assay, value is relative to activity of CGS-27023 (75+/-2) at 25 mg/kg. po; assay type: functional
[16] = In vivo inhibition of Matrix metalloprotease enzyme by Sponge-wrapped cartilage assay, compared to activity of RS-130830 (20+/-2) at 5 mg/kg. po. bid; assay type: functional
[17] = In vivo inhibition of Matrix metalloprotease enzyme by Sponge-wrapped cartilage assay, compared to activity of RS-130830 (inactive) at 5 mg/kg. po. qd; assay type: functional
[18] = In vivo inhibition of Matrix metalloprotease enzyme by Sponge-wrapped cartilage assay, value is relative to activity of RS-130830 (40+/-3) at 10 mg/kg. po. bid; assay type: functional
[19] = In vivo inhibitory activity against Matrix metalloprotease enzyme by dialysis implant assay, value is relative to activity of CGS-27023 (42+/-2) at 25 mg/kg. po; assay type: functional
[20] = In vivo inhibition of Matrix metalloprotease enzyme by Sponge-wrapped cartilage assay, value is relative to activity of CGS-27023 (39+/-3) at 25 mg/kg. po. bid; assay type: functional
[21] = In vivo inhibitory activity against Matrix metalloprotease enzyme by dialysis implant assay, value is relative to activity of CGS-27023 (60+/-3) at 25 mg/kg. po; assay type: functional
[22] = In vivo inhibitory activity against Matrix metalloprotease enzyme by dialysis implant assay, value is relative to activity of CGS-27023 (64+/-2) at 25 mg/kg. po; assay type: functional
[23] = In vivo inhibition of Matrix metalloprotease enzyme by Sponge-wrapped cartilage assay, value is relative to activity of RS-130830 (27+/-3) at 10 mg/kg. po. bid; assay type: functional
[24] = In vivo inhibitory activity against Matrix metalloprotease enzyme by dialysis implant assay, value is relative to activity of CGS-27023 (60+/-2) at 25 mg/kg. po; assay type: functional
[25] = In vivo inhibitory activity against Matrix metalloprotease enzyme by dialysis implant assay, value is relative to activity of CGS-27023 (74+/-2) at 25 mg/kg. po; assay type: functional
[26] = In vivo inhibition of Matrix metalloprotease enzyme by Sponge-wrapped cartilage assay, value are relative to activity of RS-130830 (27+/-3) at 10 mg/kg. po. bid; assay type: functional
[27] = In vivo inhibitory activity against Matrix metalloprotease enzyme by dialysis implant assay, value are relative to activity of CGS-27023 (73+/-4) at 25 mg/kg. po; assay type: functional

COc1ccc(S(=O)(=O)C2(C(=O)NO)CCN(CCOc3ccccc3)CC2)cc1
inhibition in vivo at 25 mg/kg [1]: 6% | IC50 [2]: 26 nM | IC50 (Collagenase 3): 3 nM

COc1ccc(S(=O)(=O)C2(C(=O)NO)CCN(CC=C(C)C)CC2)cc1
inhibition in vivo at 25 mg/kg [3]: 57% | inhibition [4]: 49%

Cc1ccc(CN2CCC(C(=O)NO)(S(=O)(=O)c3ccc(OCc4ccc(Cl)cc4)cc3)CC2)cc1
IC50 (Collagenase 3): 6 nM

COc1ccc(S(=O)(=O)C2(C(=O)NO)CCN(Cc3ccc4ccccc4c3)CC2)cc1
inhibition in vivo at 25 mg/kg [5]: 62% | inhibition in vivo at 25 mg/kg [6]: 14%

COc1ccc(S(=O)(=O)C2(C(=O)NO)CCN(CCc3ccccc3)CC2)cc1
inhibition in vivo at 25 mg/kg [7]: 68% | IC50 (Collagenase 3): 9 nM

CCN1CCC(C(=O)NO)(S(=O)(=O)c2ccc(Oc3ccc(Cl)cc3)cc2)CC1
inhibition in vivo at 25 mg/kg [8]: 90% | inhibition in vivo at 10 mg/kg [9]: 75% | IC50 [2]: 1 nM | IC50 (Collagenase 3): 1 nM

CCCCOc1ccc(S(=O)(=O)C2(C(=O)NO)CCN(CCOc3ccccc3)CC2)cc1
inhibition in vivo at 25 mg/kg [1]: 29% | IC50 [2]: 5 nM

CCCCOc1ccc(S(=O)(=O)C2(C(=O)NO)CCN(Cc3cccc(OC)c3)CC2)cc1
inhibition in vivo at 25 mg/kg [10]: 82% | IC50 [2]: 3 nM

CCCCN1CCC(C(=O)NO)(S(=O)(=O)c2ccc(OC)cc2)CC1
inhibition in vivo at 25 mg/kg [11]: 56% | inhibition [12]: 56% | inhibition [4]: 15%

COc1ccc(S(=O)(=O)C2(C(=O)NO)CCN(Cc3ccc(-c4ccccn4)cc3)CC2)cc1
inhibition in vivo at 25 mg/kg [13]: 78% | IC50 [2]: 6 nM

COc1ccc(CCN2CCC(C(=O)NO)(S(=O)(=O)c3ccc(OC)cc3)CC2)cc1
inhibition in vivo at 25 mg/kg [7]: 48% | inhibition [4]: 53% | IC50 (Collagenase 3): 2 nM

CCCCOc1ccc(S(=O)(=O)C2(C(=O)NO)CCOCC2)cc1
IC50 (Interstitial collagenase): 1380 nM | IC50 [2]: 9.2 nM | IC50 [14]: 177 nM | IC50 (Collagenase 3): 1.4 nM

COc1ccc(S(=O)(=O)C2(C(=O)NO)CCN(Cc3ccc(Cl)c(Cl)c3)CC2)cc1
inhibition in vivo at 25 mg/kg [5]: 47% | IC50 [2]: 6 nM | IC50 (Collagenase 3): 2 nM

COc1ccc(S(=O)(=O)C2(C(=O)NO)CCN(Cc3ccccc3)CC2)cc1
IC50 [2]: 10 nM

O=C(NO)C1(CS(=O)(=O)c2ccc(Oc3ccc(Cl)cc3)cc2)CCOCC1 [CTS-1027]
IC50 (Interstitial collagenase): 233 nM | gross pathology score at 25 mg/kg (Oryctolagus cuniculus): 7.9 score | inhibition in vivo at 5 mg/kg (Rattus norvegicus): 20% | IC50 [14]: 176 nM

CCCCOc1ccc(S(=O)(=O)C2(C(=O)NO)CCN(Cc3ccc(OCCN4CCCCC4)cc3)CC2)cc1
inhibition in vivo at 25 mg/kg [15]: 98% | inhibition in vivo at 5 mg/kg [16]: 56% | inhibition in vivo at 5 mg/kg [17]: 33% | inhibition in vivo at 10 mg/kg [18]: 67%

O=C(NO)C1(S(=O)(=O)c2ccc(Oc3ccc(Cl)cc3)cc2)CCNCC1
IC50 (Interstitial collagenase): 1260 nM | IC50 [2]: 2 nM | IC50 [14]: 848 nM | IC50 (Collagenase 3): 2 nM

COc1ccc(S(=O)(=O)C2(C(=O)NO)CCN(Cc3ccc(OCCN4CCCCC4)cc3)CC2)cc1
inhibition in vivo at 25 mg/kg [19]: 53% | inhibition in vivo at 25 mg/kg [20]: 56% | IC50 [2]: 3 nM | IC50 (Collagenase 3): 3 nM

COc1ccc(S(=O)(=O)C2(C(=O)NO)CCN(CCCOc3ccccc3)CC2)cc1
inhibition in vivo at 25 mg/kg [21]: 28% | inhibition [4]: 50% | IC50 (Collagenase 3): 4 nM

COc1ccc(S(=O)(=O)C2(C(=O)NO)CCN(Cc3ccc(-c4ccccc4)cc3)CC2)cc1
inhibition in vivo at 25 mg/kg [3]: 29% | IC50 (Interstitial collagenase): 1330 nM | IC50 [2]: 13 nM | IC50 [14]: 610 nM | IC50 (Collagenase 3): 3 nM

CCCCOc1ccc(S(=O)(=O)C2(C(=O)NO)CCN(CC)CC2)cc1
inhibition in vivo at 25 mg/kg [22]: 64% | inhibition in vivo at 10 mg/kg [23]: 34% | inhibition [4]: 51% | IC50 (Collagenase 3): 2 nM

COc1ccc(S(=O)(=O)C2(C(=O)NO)CCN(Cc3ccc(Br)cc3)CC2)cc1
inhibition in vivo at 25 mg/kg [5]: 51% | IC50 [2]: 10 nM | inhibition [4]: 71% | IC50 (Collagenase 3): 2 nM

COc1ccc(S(=O)(=O)C2(C(=O)NO)CCN(Cc3cccc(OC)c3)CC2)cc1
inhibition in vivo at 25 mg/kg [24]: 70% | IC50 [2]: 9 nM

COc1ccc(S(=O)(=O)C2(C(=O)NO)CCN(C3CCCCCCC3)CC2)cc1
inhibition in vivo at 25 mg/kg [25]: 71% | inhibition [4]: 22%

CC(C)CCOc1ccc(S(=O)(=O)C2(C(=O)NO)CCN(Cc3ccccc3)CC2)cc1
inhibition in vivo at 25 mg/kg [13]: 80% | inhibition in vivo at 10 mg/kg [26]: 34% | IC50 [2]: 4 nM | IC50 (Collagenase 3): 2 nM

COc1ccc(CN2CCC(C(=O)NO)(S(=O)(=O)c3ccc(Oc4ccc(Cl)cc4)cc3)CC2)cc1
inhibition in vivo at 25 mg/kg [27]: 93% | IC50 (Interstitial collagenase): 490 nM | IC50 [14]: 492 nM

COc1ccc(S(=O)(=O)C2(C(=O)NO)CCN(Cc3ccc(F)cc3)CC2)cc1
inhibition in vivo at 25 mg/kg [11]: 83% | IC50 [2]: 16 nM | IC50 (Collagenase 3): 2 nM

CCCCOc1ccc(S(=O)(=O)C2(C(=O)NO)CCN(Cc3ccc(Cl)c(Cl)c3)CC2)cc1
inhibition in vivo at 25 mg/kg [13]: 14% | IC50 [2]: 20 nM | inhibition [4]: 57% | IC50 (Collagenase 3): 5 nM

COc1ccc(S(=O)(=O)C2(C(=O)NO)CCN(C(C)(C)C)CC2)cc1
inhibition [12]: 59% | inhibition [4]: 9%
